{
  "source": "ChEMBL document CHEMBL4406847",
  "about": "“Tryptoline-based benzothiazoles re-sensitize MRSA to β-lactam antibiotics” (Bioorg Med Chem, 2019)",
  "key": {"Staphylococcus aureus [1]": {"test_system": "Staphylococcus aureus", "assay": "Potentiation of cefazolin induced antibacterial activity against methicillin resistant Staphylococcus aureus ATCC BAA-1764 assessed as minimum resensitizing concentration after 18 hrs by broth microdilution method", "format": "functional", "conditions": "ATCC BAA-1764, 18 h, read-out: MEC", "procedure,_shortened": "(§1)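 Compound titrated in the presence of cefazolin at its CLSI breakpoint (8 μg/mL); MRC is the compound concentration at which no overnight growth occurs, in μg/mL; confirmed in triplicate.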"}, "Staphylococcus aureus [2]": {"test_system": "Staphylococcus aureus", "assay": "Potentiation of cefuroxime mediated antibacterial activity against methicillin resistant Staphylococcus aureus NRS100 assessed as minimum resensitizing concentration after 18 hrs by broth microdilution method", "format": "functional", "conditions": "NRS100, 18 h, read-out: MEC", "procedure,_shortened": "(§2)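 Compound titrated with cefuroxime, using the same method as the cefazolin MRC; MRC is the lowest compound concentration preventing overnight growth, in μg/mL.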"}, "Staphylococcus aureus [3]": {"test_system": "Staphylococcus aureus", "assay": "Potentiation of cefazolin induced antibacterial activity against methicillin resistant Staphylococcus aureus NR-46411 assessed as minimum resensitizing concentration after 18 hrs by broth microdilution method", "format": "functional", "conditions": "NR-46411, 18 h, read-out: MEC", "procedure,_shortened": "as §1"}, "Staphylococcus aureus [4]": {"test_system": "Staphylococcus aureus", "assay": "Potentiation of cefuroxime induced antibacterial activity against methicillin resistant Staphylococcus aureus ATCC BAA-1764 assessed as minimum resensitizing concentration after 18 hrs by broth microdilution method", "format": "functional", "conditions": "ATCC BAA-1764, 18 h, read-out: MEC", "procedure,_shortened": "as §2"}, "Staphylococcus aureus [5]": {"test_system": "Staphylococcus aureus", "assay": "Potentiation of cefuroxime induced antibacterial activity against Staphylococcus aureus ATCC BAA-1683 assessed as minimum resensitizing concentration after 18 hrs by broth microdilution method", "format": "functional", "conditions": "ATCC BAA-1683, 18 h, read-out: MEC", "procedure,_shortened": "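MRSA BAA-1683 grown overnight with cefuroxime plus varying analogue, method as for cefazolin MRC (antibiotic at CLSI breakpoint); MRC = analogue concentration giving no overnight growth; confirmed in triplicate.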"}, "Staphylococcus aureus [6]": {"test_system": "Staphylococcus aureus", "assay": "Potentiation of cefazolin induced antibacterial activity against methicillin resistant Staphylococcus aureus NRS100 assessed as minimum resensitizing concentration after 18 hrs by broth microdilution method", "format": "functional", "conditions": "NRS100, 18 h, read-out: MEC", "procedure,_shortened": "as §1"}, "Staphylococcus aureus [7]": {"test_system": "Staphylococcus aureus", "assay": "Potentiation of cefazolin induced antibacterial activity against methicillin resistant Staphylococcus aureus ATCC BAA-44 assessed as minimum resensitizing concentration after 18 hrs by broth microdilution method", "format": "functional", "conditions": "ATCC BAA-44, 18 h, read-out: MEC", "procedure,_shortened": "as §1"}, "Staphylococcus aureus [8]": {"test_system": "Staphylococcus aureus", "assay": "Potentiation of cefuroxime induced antibacterial activity against methicillin resistant Staphylococcus aureus NR-46411 assessed as minimum resensitizing concentration after 18 hrs by broth microdilution method", "format": "functional", "conditions": "NR-46411, 18 h, read-out: MEC", "procedure,_shortened": "as §2"}, "Staphylococcus aureus [9]": {"test_system": "Staphylococcus aureus", "assay": "Potentiation of cefazolin induced antibacterial activity against methicillin resistant Staphylococcus aureus NRS384 assessed as minimum resensitizing concentration after 18 hrs by broth microdilution method", "format": "functional", "conditions": "NRS384, 18 h, read-out: MEC", "procedure,_shortened": "as §1"}, "[10]": {"assay": "Cytotoxicity against human HeLa cells assessed as cell growth inhibition measured after 24 hrs by Celltiter Glo luminescent assay", "format": "cell-based", "conditions": "HeLa cells"}, "Staphylococcus aureus [11]": {"test_system": "Staphylococcus aureus", "assay": "Potentiation of cefuroxime induced antibacterial activity against methicillin resistant Staphylococcus aureus NRS384 assessed as minimum resensitizing concentration after 18 hrs by broth microdilution method", "format": "functional", "conditions": "NRS384, 18 h, read-out: MEC", "procedure,_shortened": "as §2"}, "Staphylococcus aureus [12]": {"test_system": "Staphylococcus aureus", "assay": "Potentiation of cefazolin induced antibacterial activity against Staphylococcus aureus ATCC BAA-1683 assessed as minimum resensitizing concentration after 18 hrs by broth microdilution method", "format": "functional", "conditions": "ATCC BAA-1683, 18 h, read-out: MEC", "procedure,_shortened": "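MRSA BAA-1683 grown overnight with cefazolin held at its CLSI breakpoint, 8 μg/mL, plus varying analogue; MRC = analogue concentration giving no overnight growth; confirmed in triplicate.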"}, "Staphylococcus aureus [13]": {"test_system": "Staphylococcus aureus", "assay": "Antibacterial activity against methicillin resistant Staphylococcus aureus ATCC BAA-1764 after 18 hrs by broth microdilution method", "format": "functional", "conditions": "ATCC BAA-1764, 18 h", "procedure,_shortened": "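Compound alone, MIC by standard CLSI broth microdilution; lowest concentration with no growth, reported in μg/mL; confirmed in triplicate.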"}},
  "data": [
    {"compound": "Nc1cc(Cl)c2nc(N3CCc4c([nH]c5ccc(Cl)cc45)C3)sc2c1", "values": [
      {"measurement": "minimal effective concentration", "setting": "Staphylococcus aureus [1]", "value": 0.5, "unit": "µg/mL"},
      {"measurement": "minimal effective concentration", "setting": "Staphylococcus aureus [2]", "value": 4, "unit": "µg/mL"},
      {"measurement": "minimal effective concentration", "setting": "Staphylococcus aureus [3]", "value": 0.5, "unit": "µg/mL"},
      {"measurement": "minimal effective concentration", "setting": "Staphylococcus aureus [4]", "value": 32, "unit": "µg/mL"},
      {"measurement": "minimal effective concentration", "setting": "Staphylococcus aureus [5]", "value": 8, "unit": "µg/mL"},
      {"measurement": "minimal effective concentration", "setting": "Staphylococcus aureus [6]", "value": 4, "unit": "µg/mL"},
      {"measurement": "minimal effective concentration", "setting": "Staphylococcus aureus [7]", "value": 2, "unit": "µg/mL"},
      {"measurement": "minimal effective concentration", "setting": "Staphylococcus aureus [8]", "value": "< 0.25", "unit": "µg/mL"},
      {"measurement": "minimal effective concentration", "setting": "Staphylococcus aureus [9]", "value": 4, "unit": "µg/mL"},
      {"measurement": "GI50 at 24 h", "setting": "[10]", "value": "> 100", "unit": "µg/mL"},
      {"measurement": "minimal effective concentration", "setting": "Staphylococcus aureus [11]", "value": 4, "unit": "µg/mL"},
      {"measurement": "minimal effective concentration", "setting": "Staphylococcus aureus [12]", "value": 1, "unit": "µg/mL"},
      {"measurement": "MIC", "setting": "Staphylococcus aureus [13]", "value": "> 32", "unit": "µg/mL"}
    ]}
  ]
}
